# According to PMC11568772 (Drug Design, Development and Therapy, 2024):
# Legend:
# [1] = test system: human cervical (Hela) carcinoma cell line; test: MTT cytotoxicity, Hela; assay type: cell-based; details: 24 h, read-out: IC50 Hela
# How it was run: (§1)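 Cells were grown in medium with 10% FBS, penicillin/streptomycin, 37°C, 5% CO2, then seeded at 1.0×10^4 cells/well and held 48 h. Test compound was added at 1.56, 3.125, 6.25, 12.5, 25, 50 and 100, for 24 h. MTT (5 mg/mL stock) was added for 4 h, formazan dissolved in DMSO and A570 read. Viability was taken relative to untreated wells. IC50 came from a Boltzmann sigmoidal fit, in triplicate, mean ± SD.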
# [2] = test system: WI-38 normal fibroblast cells; test: MTT cytotoxicity towards normal human cells WI-38; assay type: cell-based; details: WI-38, 24 h, read-out: IC50 WI-38
# [3] = test system: hepatocellular (HePG2) carcinoma cell line; test: MTT cytotoxicity, HePG-2; assay type: cell-based; details: Homo sapiens, HepG2, 24 h, read-out: IC50 HePG-2
# [4] = test system: colorectal (HCT116) carcinoma cell line; test: MTT cytotoxicity, HCT-116; assay type: cell-based; details: Homo sapiens, HCT-116, 24 h, read-out: IC50 HCT-116
# [5] = test system: breast cancer (MCF-7) cell line; test: MTT cytotoxicity, MCF-7; assay type: cell-based; details: Homo sapiens, MCF7, 24 h, read-out: IC50 MCF-7
# How it was run: as §1
# [6] = test system: HCT-116, HePG-2, HeLa and MCF-7 cells; test: MTT cytotoxicity summarised over the 4 cancer cell lines; assay type: cell-based; details: Homo sapiens, read-out: IC50 range of one compound over the cancer cell lines
# How it was run: as §1
# VEGFR-2 enzyme = VEGFR-2 enzyme (Homo sapiens, UniProt P35968); test: VEGFR-2 kinase inhibitory assay; assay type: biochemical
# VEGFR-2 = details: read-out: IC50 VEGFR-2; reference medicine pazopanib; cited from earlier work
# [7] = test system: VEGF-induced proliferation; details: read-out: IC50 VEGF-induced proliferation; cited from earlier work
# Sequence of VEGFR-2 enzyme (P35968 20-1356): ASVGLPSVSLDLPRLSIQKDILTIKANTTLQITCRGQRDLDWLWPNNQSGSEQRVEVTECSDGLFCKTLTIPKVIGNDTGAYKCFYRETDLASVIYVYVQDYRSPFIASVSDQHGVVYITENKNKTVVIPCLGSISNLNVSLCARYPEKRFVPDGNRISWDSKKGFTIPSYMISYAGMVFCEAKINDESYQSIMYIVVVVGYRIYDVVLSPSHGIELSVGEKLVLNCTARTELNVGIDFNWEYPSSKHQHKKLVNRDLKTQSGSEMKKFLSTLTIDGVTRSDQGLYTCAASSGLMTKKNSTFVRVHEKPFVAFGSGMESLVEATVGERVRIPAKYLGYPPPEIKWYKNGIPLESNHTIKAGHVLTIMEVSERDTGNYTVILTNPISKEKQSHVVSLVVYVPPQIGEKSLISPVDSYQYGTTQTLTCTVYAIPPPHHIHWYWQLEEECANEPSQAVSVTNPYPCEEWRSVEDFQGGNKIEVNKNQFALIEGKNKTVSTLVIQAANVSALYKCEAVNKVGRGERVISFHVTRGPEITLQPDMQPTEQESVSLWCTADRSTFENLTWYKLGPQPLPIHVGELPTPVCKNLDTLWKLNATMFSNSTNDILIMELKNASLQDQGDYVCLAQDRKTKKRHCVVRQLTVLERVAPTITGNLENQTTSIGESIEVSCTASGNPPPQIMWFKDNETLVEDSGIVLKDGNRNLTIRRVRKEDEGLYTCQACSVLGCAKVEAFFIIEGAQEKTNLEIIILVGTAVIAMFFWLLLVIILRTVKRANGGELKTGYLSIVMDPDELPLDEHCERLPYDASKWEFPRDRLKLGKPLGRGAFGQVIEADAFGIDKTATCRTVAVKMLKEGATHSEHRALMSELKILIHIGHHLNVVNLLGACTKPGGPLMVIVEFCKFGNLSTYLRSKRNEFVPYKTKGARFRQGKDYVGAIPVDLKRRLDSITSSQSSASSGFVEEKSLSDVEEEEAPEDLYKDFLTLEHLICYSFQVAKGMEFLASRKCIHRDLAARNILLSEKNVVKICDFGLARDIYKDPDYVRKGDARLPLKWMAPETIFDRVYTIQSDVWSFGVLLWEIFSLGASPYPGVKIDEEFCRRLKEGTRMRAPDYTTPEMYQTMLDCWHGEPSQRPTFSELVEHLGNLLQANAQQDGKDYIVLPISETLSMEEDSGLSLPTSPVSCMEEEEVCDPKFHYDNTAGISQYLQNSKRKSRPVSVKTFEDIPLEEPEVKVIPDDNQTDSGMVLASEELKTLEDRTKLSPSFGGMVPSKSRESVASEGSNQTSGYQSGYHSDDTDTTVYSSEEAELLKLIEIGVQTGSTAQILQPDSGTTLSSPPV
IC50 (VEGFR-2 enzyme),"inhibition at 0.01 µM (VEGFR-2 enzyme; read-out: % Inhibition 0.01 μM, VEGFR-2 enzyme, 0.01 μM)","inhibition at 0.1 µM (VEGFR-2 enzyme; read-out: % Inhibition 0.1 μM, VEGFR-2 enzyme, 0.1 μM)","inhibition at 1 µM (VEGFR-2 enzyme; read-out: % Inhibition 1 μM, VEGFR-2 enzyme, 1 μM)","inhibition at 10 µM (VEGFR-2 enzyme; read-out: % Inhibition 10 μM, VEGFR-2 enzyme, 10 μM)","inhibition at 100 µM (VEGFR-2 enzyme; read-out: % Inhibition 100 μM, VEGFR-2 enzyme, 100 μM)",SMILES,IC50 [1],IC50 [2],IC50 [3],IC50 [4],IC50 [5],IC50 [6],IC50 (VEGFR-2),IC50 [7]
–,–,–,–,–,–,"COc1ccc(CNC(=O)NCCSc2nc3cc(Cl)ccc3c(=O)n2-c2ccccc2)cc1 [Compound 5o, 1-(2-((7-Chloro-4-Oxo-3-Phenyl-3,4-Dihydroquinazolin-2-Yl)thio)ethyl)-3-(4-Methoxybenzyl)urea]",90.2 ± 4.8 µM,35.9 ± 2.3 µM,84.3 ± 4.6 µM,69.3 ± 3.9 µM,86.5 ± 4.2 µM,69.3 to 90.2 µM,–,–
–,–,–,–,–,–,"O=C(NCCSc1nc2cc(Cl)ccc2c(=O)n1-c1ccccc1)NCCc1ccccc1 [Compound 5q, 1-(2-((7-Chloro-4-Oxo-3-Phenyl-3,4-Dihydroquinazolin-2-Yl)thio)ethyl)-3-Phenethylurea]",45.2 ± 2.7 µM,53 ± 3.1 µM,41.6 ± 2.8 µM,32.5 ± 2.5 µM,24.6 ± 2 µM,–,–,–
–,–,–,–,–,–,"O=C(NCCSc1nc2cc(Cl)ccc2c(=O)n1-c1ccccc1)Nc1ccc(C(F)(F)F)cc1 [Compound 5m, 1-(2-((7-Chloro-4-Oxo-3-Phenyl-3,4-Dihydroquinazolin-2-Yl)thio)ethyl)-3-(4-(Trifluoromethyl)phenyl)urea]",27.9 ± 2.1 µM,76.3 ± 4.3 µM,30.7 ± 2.2 µM,18.1 ± 1.5 µM,21.4 ± 1.8 µM,18.1 to 30.7 µM,–,–
0.274 µM,25.5%,38.9%,60.4%,83.5%,91%,"O=C(NCCSc1nc2ccccc2c(=O)n1-c1ccccc1)Nc1ccc(C(F)(F)F)cc1 [Compound 5d, 1-(2-((4-Oxo-3-Phenyl-3,4-Dihydroquinazolin-2-Yl)thio)ethyl)-3-(4-(Trifluoromethyl)phenyl)urea]",8.94 ± 0.7 µM,36.3 ± 2.4 µM,2.39 ± 0.1 µM,6.09 ± 2.2 µM,4.81 ± 0.2 µM,2.39 to 8.94 µM,–,–
–,–,–,–,–,–,"O=C(NCCSc1nc2cc(Cl)ccc2c(=O)n1-c1ccccc1)Nc1ccc(Cl)cc1 [Compound 5k, 1-(2-((7-Chloro-4-Oxo-3-Phenyl-3,4-Dihydroquinazolin-2-Yl)thio)ethyl)-3-(4-Chlorophenyl)urea]",38 ± 2.5 µM,> 100 µM,40.9 ± 2.6 µM,23.4 ± 2.1 µM,32.9 ± 2.3 µM,23.4 to 40.9 µM,–,–
–,–,–,–,–,–,"COc1ccc(CNC(=O)NCCSc2nc3ccccc3c(=O)n2-c2ccccc2)cc1 [Compound 5f, 1-(4-Methoxybenzyl)-3-(2-((4-Oxo-3-Phenyl-3,4-Dihydroquinazolin-2-Yl)thio)ethyl)urea]",31.5 ± 2.3 µM,91.4 ± 5.1 µM,34.2 ± 2.4 µM,14.8 ± 1.3 µM,18.7 ± 1.5 µM,14.8 to 34.2 µM,–,–
–,–,–,–,–,–,COc1cc2c(Oc3ccc4[nH]c(C)cc4c3F)ncnc2cc1OCCCN1CCCC1 [Cediranib],–,–,–,–,–,–,–,< 0.001 µM
–,–,–,–,–,–,"O=C(NCCSc1nc2ccccc2c(=O)n1-c1ccccc1)NCCc1ccc(Cl)cc1 [Compound 5i, 1-(4-Chlorophenethyl)-3-(2-((4-Oxo-3-Phenyl-3,4-Dihydroquinazolin-2-Yl)thio)ethyl)urea]",58.3 ± 3.3 µM,> 100 µM,49.8 ± 3.2 µM,39.1 ± 2.7 µM,43.1 ± 2.8 µM,39.1 to 58.3 µM,–,–
–,–,–,–,–,–,"O=C(NCCSc1nc2ccccc2c(=O)n1-c1ccccc1)Nc1ccc(Br)cc1 [Compound 5c, 1-(4-Bromophenyl)-3-(2-((4-Oxo-3-Phenyl-3,4-Dihydroquinazolin-2-Yl)thio)ethyl)urea]",67.7 ± 3.9 µM,> 100 µM,57.8 ± 3.6 µM,48.2 ± 3 µM,55.1 ± 3.2 µM,48.2 to 67.7 µM,–,–
